Experimental data: paper PMC10655119 (Journal of the American Chemical Society, 2023)
One block for each compound: values may come before it.

How the values were obtained:
Assay type in all cases: cell-based
HeLa cells [1] = assay: Protein-CPP; settings: 1 h; for Delivery of I into the cytosol with CPP-additive at 2.5 μM: I 5 μM + CPP-additive 2.5 μM, serum-free
HeLa cells [2] = assay: Time-lapse fluorescence microscopy of Cy5-labeled CPP-additives; settings: for Time until nucleolar mCherry signals are observed: serum-free, images at 60 s intervals
Procedure, shortened: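 HeLa cells given Cy5-labeled R10 peptide additives (1 μM), with or without the hydrophobic motif, in serum-free FluoroBrite DMEM. Confocal imaging at 5 and 10 min, with line-scan profiles of Cy5 distribution. For cotreatment, NLS-mCherry-R10 cargo (5 μM) and additive were added after 60 s of baseline imaging. Frames taken every 60 s for 15 min to track nucleolar mCherry.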

HeLa cells [3] = assay: Mitochondrial dehydrogenase; settings: 1 h, serum-free FluoroBrite DMEM
Procedure, shortened: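 HeLa cells exposed 1 h to CPP-additive (2.5, 5 or 10 μM) in serum-free FluoroBrite DMEM, then viability read by WST-1 reduction to formazan by mitochondrial dehydrogenase. For prolonged exposure, cells coincubated 1 h with NLS-mCherry-R10 cargo plus additive, supernatant replaced with fresh culture medium, and WST-1 read after 24 h.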

HeLa cells [4] = assay: Lactate dehydrogenase; settings: 1 h
Procedure, shortened: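 HeLa cells exposed to CPP-additives at 2.5, 5 or 10 μM for 1 h in serum-free FluoroBrite DMEM. Membrane integrity judged by lactate dehydrogenase released into the medium. Mean ± SE of three biological replicates.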

[5] = HeLa, 2.5, 5 or 10 μM CPP-additive, three biological replicates
[6] = HeLa, 2.5, 5 or 10 μM CPP-additive

Compound: TNB-R10-Nal [compound 6]
Delivery of I into the cytosol with CPP-additive at 2.5 μM (HeLa cells [1]): successful delivery

Compound: alk-Cy5-R10-ILFF [alkylated analogue]
Membrane interaction and facilitation of protein-CPP uptake (HeLa cells [2]; alk-Cy5-R10-ILFF 1 μM alone or with I 5 μM, 10 min): incapable of both interacting with the cell membrane and facilitating the uptake of protein-CPPs

LDH release (membrane integrity) (HeLa cells [4]; [6]): no LDH release
Compound: TNB-R10-ILIL [compound 4]
Cytotoxicity (WST1 assay) (HeLa cells [3]; [5]): no cytotoxic effect

Compound: O=C(O)CCCc1ccc2ccc3cccc4ccc1c2c34 [PyB, pyrenebutyrate, reference compound]
Uptake of I at lowered I concentration with PyB (HeLa cells [1]; PyB 50 μM 5 min, then I 5 μM): loss of enhanced uptake of I | Uptake of I after pretreatment with PyB at 10 μM and lower (HeLa cells [1]; PyB 10 and 5 μM 5 min, then I): only endosomal uptake

LDH release (membrane integrity) (HeLa cells [4]; [6]): no LDH release
Compound: TNB-R10-ILLL [compound 5]
Cytotoxicity (WST1 assay) (HeLa cells [3]; [5]): no cytotoxic effect

Compound: TNB-R10-Nal2 [compound 7]
Delivery of I into the cytosol with CPP-additive at 2.5 μM (HeLa cells [1]): successful delivery

LDH release (membrane integrity) (HeLa cells [4]; HeLa, 5 μM CPP-additive): significantly released
Compound: TNB-R10-FWF [compound 3]
Cytotoxicity (WST1 assay) (HeLa cells [3]; HeLa, 5 μM CPP-additive): no cytotoxicity

Compound: TNB-Cy5-R10-ILFF [compound 23]
Line-scan profile of Cy5 fluorescence after 10 min (HeLa cells [2]; 1 μM peptide alone): remained concentrated around the cell periphery | Time until cell-surface-associated additive is internalized into endosomes (HeLa cells [2]; 23 1 μM 5 min at 37 °C, washed, time-lapse 30 min): 30 min | Cell membrane accumulation of additive in the presence of I (HeLa cells [2]; I 5 μM + Cy5-additive 1 μM): persisted even after 10 min | Time until nucleolar mCherry signals are observed (HeLa cells [2]; I 5 μM + Cy5-additive 1 μM): 3 min

Compound: TNB-Cy5-R10 [compound 22]
Line-scan profile of Cy5 fluorescence after 10 min (HeLa cells [2]; 1 μM peptide alone): mainly observed within the interior of cells | Localisation of Cy5-labeled CPP-additive over time (HeLa cells [2]; 1 μM peptide alone, serum-free FluoroBrite DMEM, 37 °C, time-lapse): quickly enters the cytosol | Time until nucleolar mCherry signals are observed (HeLa cells [2]; I 5 μM + Cy5-additive 1 μM): 15 min
